Screening results as filed in PubChem BioAssay.
The list is not random: actives were taken first. Their share in the collection is about 6.6%.
Lung fibro prol = blocks proliferation of human lung fibroblasts | LL 47 human lung fibroblast viability, ATP luminescence; active compounds read low | viability, % at 10 µM | hit rate 1.1% among 85,000;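 active = viability at or below 50% in the single dose screen; inactive = viability above 50%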;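 note: compound exposure lasted 72 h before the ATP readout; 100% = median luminescence of untreated cell-only wells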
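Assay system: human lung fibroblast line LL 47, low passage. Input: 1,150 fibroblasts seeded per well. Times: overnight cell rest, 72 h compound treatment at 37 °C. Evaluation: % viability of median cell-only signal. Technique: luminescent ATP detection, CellTiter-Glo. Control set: cell-only wells, no compound.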
Jurkat viability = cytotoxicity toward Jurkat cells. inhibition, % at 4 µM. hit rate 1.2% among 56,000. Jurkat E6.1 viability, ATP luminescence, 48 h;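 active = inhibition above the mean inhibition of all tested compounds plus 3 SD, cut at about 28% in these data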
HUVEC prolif 384 = inhibitors of human endothelial cell proliferation | HUVEC proliferation, CellTiter-Glo luminescence, 72 h; active compounds read low | AID 648 | viability, % at 10 µM (by protocol) | hit rate 1.1% among 86,000;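 active = viability at or below 30%; inactive = viability above 30%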;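 note: 100% = median luminescence of DMSO-only cell control wells on each plate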
H69AR inhibit = blocks growth of human H69AR lung tumor cells | H69AR lung tumor viability, ATP luminescence, 72 h; active compounds read low | viability, % at 10 µM | hit rate 6% among 85,000 | AID 598;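 active = viability at or below 40%; inactive = viability above 40%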;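 note: multidrug resistant small cell line overexpressing MRP-1 efflux transporter; 100% = mean luminescence of untreated control wells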
Active calls of the source: *.

What do the screens show for `CCOC(=O)COc1ccc(S(=O)(=O)Nc2ccc3c(c2)OCO3)cc1`?
Lung fibro prol: 63; Jurkat viability: 7; HUVEC prolif 384: 41; H69AR inhibit: 100

How did CCN(CCO)C(=O)C(c1ccccc1)c1ccccc1 do in these assays?
Lung fibro prol: 108; HUVEC prolif 384: 101; H69AR inhibit: 103

Results for COc1ccc(-c2onc(C)c2-c2ccccc2)c(O)c1 ?
Lung fibro prol: 95; HUVEC prolif 384: 85; H69AR inhibit: 31*

Results for Cc1cc(C)n(CC(O)COc2ccc(OCC(O)Cn3nc(C)cc3C)cc2)n1 (centres undefined) ?
Lung fibro prol: 100; HUVEC prolif 384: 102; H69AR inhibit: 77

What do the screens show for `CCc1nnc(NC(=O)c2cccc(C(=O)Nc3nnc(CC)s3)n2)s1`?
Lung fibro prol: 4.8*; Jurkat viability: 20; HUVEC prolif 384: 3.7*; H69AR inhibit: 3.7*

What do the screens show for `Cc1nc(N2CCN(c3ccccc3)CC2)[nH]c(=O)c1Cc1cccc2ccccc12`?
Lung fibro prol: 57; Jurkat viability: 6; HUVEC prolif 384: 52; H69AR inhibit: 22*

Results for Cc1nn(-c2nc3ccccc3[nH]2)c(N)c1-c1ccccc1 ?
Lung fibro prol: 69; Jurkat viability: -2; HUVEC prolif 384: 80; H69AR inhibit: 20*

How did CCOc1cc(/C=C2/C(=O)ON=C2C)ccc1OCc1ccccc1F do in these assays?
Lung fibro prol: 43*; HUVEC prolif 384: 33; H69AR inhibit: 23*

Results for Cn1c(N)c(S(=O)(=O)c2ccc(Br)cc2)c2nc3ccccc3nc21 ?
Lung fibro prol: 97; Jurkat viability: 1; HUVEC prolif 384: 63; H69AR inhibit: 13*

What do the screens show for `COc1ccccc1CNc1ncnc2c1nnn2Cc1ccccc1`?
Lung fibro prol: 95; Jurkat viability: -2; HUVEC prolif 384: 101; H69AR inhibit: 80

Results for CCc1ccccc1-n1c(SCC(=O)Nc2ccc3c(c2)OCCO3)nc2[nH]ncc2c1=O ?
Lung fibro prol: 75; Jurkat viability: -3; HUVEC prolif 384: 77; H69AR inhibit: 39*

How did CCn1c(SCC(=O)N2CCCCC2)nc2c(c1=O)SC(C)C2 (centres undefined) do in these assays?
Lung fibro prol: 100; HUVEC prolif 384: 94; H69AR inhibit: 62

What do the screens show for `CC(C)NS(=O)(=O)c1ccc(OCC(=O)Nc2ccc3c(c2)OCO3)c(Cl)c1`?
Lung fibro prol: 95; Jurkat viability: -2; HUVEC prolif 384: 80; H69AR inhibit: 66

Results for CCOC(=O)NCCc1ccc(OC)cc1 ?
Lung fibro prol: 108; Jurkat viability: -8; HUVEC prolif 384: 96; H69AR inhibit: 86

What do the screens show for `Cc1cc(N)n2ncc(-c3ccc(Cl)cc3)c2n1`?
Lung fibro prol: 46*; HUVEC prolif 384: 36; H69AR inhibit: 42

What do the screens show for `CCC1CCCCN1C(=O)CSc1nnc(-c2c[nH]c3ccccc23)o1` (centres undefined)?
Lung fibro prol: 93; Jurkat viability: 6; HUVEC prolif 384: 108; H69AR inhibit: 35*

Results for CCOC(=O)c1cnc(-n2nc(C)cc2C)nc1NC(C)c1ccccc1 (centres undefined) ?
Lung fibro prol: 17*; Jurkat viability: 0; HUVEC prolif 384: 41; H69AR inhibit: 2.0*

What do the screens show for `Cc1cc(C)c(C)c(S(=O)(=O)Nc2ccc(OCC(=O)O)cc2)c1C`?
Lung fibro prol: 102; HUVEC prolif 384: 94; H69AR inhibit: 95

What do the screens show for `Cc1ccc(-c2nnc(SCC(=O)Nc3ccccc3N3CCOCC3)o2)cc1`?
Lung fibro prol: 96; Jurkat viability: -4; HUVEC prolif 384: 106; H69AR inhibit: 95

Results for CC(C)(C)NC(=O)CN(C(=O)Cn1nnc(-c2ccc(Cl)cc2)n1)C1CCN(Cc2ccccc2)CC1 ?
Lung fibro prol: 91; HUVEC prolif 384: 30; H69AR inhibit: 46

How did CCOCC(=O)Nc1c(C(=O)Nc2ccc(OC)cc2OC)oc2ccccc12 do in these assays?
Lung fibro prol: 81; Jurkat viability: 0; HUVEC prolif 384: 69; H69AR inhibit: 41

Results for Cc1ccc(S/C=C\C(=O)c2ccccc2)cc1 ?
Lung fibro prol: 70; HUVEC prolif 384: 29*; H69AR inhibit: 1.2*

How did CCN(CCNC(=O)CN1CCN(Cc2ccc(Cl)cc2)C1=O)c1ccccc1 do in these assays?
Lung fibro prol: 100; HUVEC prolif 384: 110; H69AR inhibit: 103

How did CCOC(=O)c1c(NC(C)=O)sc2c(OC)c(Br)ccc12 do in these assays?
Lung fibro prol: 94; HUVEC prolif 384: 80; H69AR inhibit: 38*

What do the screens show for `CCOc1ccc(C2CC(=O)c3c([nH]c(C(=O)OC)c3C)C2)cc1OC` (centres undefined)?
Lung fibro prol: 84; HUVEC prolif 384: 91; H69AR inhibit: 84
